This note sets out measurements from ChEMBL document CHEMBL4190208, “Design, synthesis and characterization of novel quinacrine analogs that preferentially kill cancer over non-cancer cells through the down-regulation of Bcl-2 and up-regulation of Bax and Bad” (Eur J Med Chem, 2017).

Broadly, the IC50 is the point on the concentration scale where inhibition reaches its midpoint.

For series [1], the system named is MDA-MB-231. The series can be described thus: Cytotoxicity against human MDA-MB-231 cells assessed as growth inhibition after 48 hrs by SRB assay. The note with it: MDA-MB-231, 48 h. Type of series: functional, cell-based. The gist of the method: (§1)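 Cells seeded at 5000–10,000 per well and exposed continuously for 48 h to seven concentrations ([…]). DMSO stocks were diluted in medium, final DMSO ≤0.1%, and matched DMSO medium served as the negative control. Viable cell mass was read by SRB. IC50 is the concentration giving 50% growth decrease versus control. Values are the mean of triplicates from at least two independent experiments.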
For orientation: The SRB assay estimates cell density from bound dye.

For series [2], the system named is MCF7. The series can be described thus: Cytotoxicity against human MCF7 cells assessed as growth inhibition after 48 hrs by SRB assay. Format: functional, cell-based. Particulars: MCF7, 48 h. In a few lines:
as §1

Series [3] relates to MDA-MB-468. The series can be described thus: Cytotoxicity against human MDA-MB-468 cells assessed as growth inhibition after 48 hrs by SRB assay. Type of series: functional, cell-based. The note with it: MDA-MB-468, 48 h. In a few lines: as §1
In series [4] the test system is 184B5. The series can be described thus: Cytotoxicity against human 184B5 cells assessed as growth inhibition after 48 hrs by SRB assay. Format: cell-based. Particulars: 184B5, 48 h. The gist of the method:
as §1

The test system of another series is HeLa. The series can be described thus: Anticlonogenic activity against human HeLa cells at 3.5 uM after 12 days. Format: functional, cell-based.
Series [5] has as its system MDA-MB-231. The series can be described thus: Effect on Bcl-XL levels in human MDA-MB-231 cells at 6 uM after 24 to 72 hrs by Western blot method. Type of series: functional, cell-based. In general terms: A western blot detects proteins with antibodies after separation by electrophoresis.
Series [6] has as its system MCF7. The experiment in a line: Induction of apoptosis in human MCF7 cells assessed as upregulation of Bad expression at 4 to 6 uM after 48 hrs by Western blot method. Format: functional, cell-based.
The subject of series [7] is MDA-MB-231. The experiment in a line: Induction of apoptosis in human MDA-MB-231 cells assessed as upregulation of Bad expression at 6 uM after 24 to 72 hrs by Western blot method. Format: functional, cell-based.
Series [8] in a line: Selectivity index, ratio of IC50 for human MCF10A cells to IC50 for human MDA-MB-231 cells. Format: toxicity. The note with it: MCF10A cells versus MDA-MB-231 cells, read-out: Ratio IC50.
For series [9], the system named is MDA-MB-231. The series can be described thus: Induction of apoptosis in human MDA-MB-231 cells at 6 uM after 24 hrs by TUNEL assay. Type of series: functional, cell-based.
A short description of series [10]: Selectivity index, ratio of IC50 for human MCF10A cells to IC50 for human MCF7 cells. Format: toxicity. The note with it: MCF10A cells versus MCF7 cells, read-out: Ratio IC50.
Series [11] deals with MCF7. The series can be described thus: Induction of apoptosis in human MCF7 cells at 6 uM after 24 hrs by TUNEL assay. Format: functional, cell-based.
In series [12] the test system is MDA-MB-231. The series can be described thus: Induction of apoptosis in human MDA-MB-231 cells assessed as increase in cytochrome c levels in mitochondria at 6 uM after 24 to 72 hrs by Western blot method. Format: functional, cell-based.
Another series relates to MCF-10A. The experiment in a line: Cytotoxicity against human MCF10A cells assessed as growth inhibition after 48 hrs by SRB assay. Format: cell-based. The gist of the method: as §1
Series [13] has as its system 184B5. The experiment in a line: Cell cycle arrest in human 184B5 cells assessed as accumulation at sub-G1 phase at 6 uM after 48 hrs by flow cytometric method. Particulars: 184b5, 48 h. Type of series: ADME, cell-based. For orientation: A flow cytometer gives signals particle by particle.
Series [14] deals with MDA-MB-231. The series can be described thus: Induction of apoptosis in human MDA-MB-231 cells assessed as upregulation of Bax expression at 6 uM after 24 to 72 hrs by Western blot method. Type of series: functional, cell-based.
Series [15] relates to MDA-MB-468. The series can be described thus: Anticlonogenic activity against human MDA-MB-468 cells at 3.5 uM after 12 days. Type of series: functional, cell-based.
Series [16] has as its system MCF7. The experiment in a line: Anticlonogenic activity against human MCF7 cells at 3.5 uM after 12 days. Format: functional, cell-based.
The test system of series [17] is MDA-MB-231. The experiment in a line: Induction of apoptosis in human MDA-MB-231 cells assessed as change in cell morphology at 6 uM after 24 hrs by acridine orange/ethidium bromide staining-based confocal microscopic method. Type of series: functional.
Series [18] relates to MDA-MB-231. The experiment in a line: Induction of apoptosis in human MDA-MB-231 cells assessed as increase in PARP cleavage at 6 uM after 24 hrs by Western blot method. Type of series: functional, cell-based.
The subject of series [19] is MDA-MB-231. The series can be described thus: Induction of apoptosis in human MDA-MB-231 cells assessed as downregulation of Bcl-2 expression at 6 uM after 24 to 72 hrs by Western blot method. Type of series: functional, cell-based.
Series [20] has as its system MDA-MB-231. The experiment in a line: Cell cycle arrest in human MDA-MB-231 cells assessed as accumulation at sub-G1 phase at 6 uM after 48 hrs by flow cytometric method. Type of series: functional, cell-based.

Molecules are shown by their SMILES. Activity calls are given as the source filed them. No cut-off for these calls is given here.

As to `COc1ccc2nc3cc(Cl)ccc3c(NCCCN3C(=O)CSC3c3ccccc3[N+](=O)[O-])c2c1` (stereo not given), the IC50 was found to be 4.16 µM in the series on MDA-MB-231 [1], 3.68 µM with MCF7 [2], 3.2 µM with MDA-MB-468 [3] and 30.2 µM in the series with 184B5 [4].
The like results for `COc1ccc2nc3cc(Cl)ccc3c(NCCCN3C(=O)CSC3c3ccc(Cl)cc3Cl)c2c1` (stereo not given) were, in that order, 4.05 µM, 4.1 µM, 4.15 µM and 7.22 µM.
The like results for `COc1ccc2nc3cc(Cl)ccc3c(NCCCN3C(=O)CSC3c3ccccc3Cl)c2c1` (stereo not given) were, in that order, 3.85 µM, 3.87 µM, 3.89 µM and 13.2 µM.
The like results for `COc1ccc2nc3cc(Cl)ccc3c(NCCCN3C(=O)CSC3c3ccccc3)c2c1` (stereo not given) were, in that order, 3.55 µM, 3.23 µM, 2.54 µM and 8.06 µM.
In the case of `COc1ccc2nc3cc(Cl)ccc3c(NCCCN3C(=O)CSC3c3ccccc3Br)c2c1` (stereo not given), the IC50 worked out at 3.63 µM with MDA-MB-231 [1], 4 µM with MCF7 [2], 4.38 µM in the series with MDA-MB-468 [3] and 21.6 µM in the series with 184B5 [4].
The like results for `COc1ccc2nc3cc(Cl)ccc3c(NCCCN3C(=O)CSC3c3ccco3)c2c1` (stereo not given) were, in that order, 1.97 µM, 4.78 µM, 5.58 µM and 13.4 µM.
As to `COc1ccc2nc3cc(Cl)ccc3c(NCCCN3C(=O)CSC3c3ccc(F)cc3F)c2c1` (stereo not given), the IC50 was determined as 1.8 µM with MDA-MB-231 [1], 2.97 µM in the series with MCF7 [2], 4.15 µM in the series with MDA-MB-468 [3] and 4.14 µM with 184B5 [4].
The like results for `COc1ccc2nc3cc(Cl)ccc3c(NCCCN3C(=O)CSC3c3ccc(C)cc3)c2c1` (stereo not given) were, in that order, 2.93 µM, 3.26 µM, 3.59 µM and 7.98 µM.
The like results for `COc1ccc2nc3cc(Cl)ccc3c(NCCCN3C(=O)CSC3c3ccncc3)c2c1` (stereo not given) were, in that order, 1.11 µM, 2.27 µM, 5.1 µM and 16.8 µM.
The like results for `COc1ccc2nc3cc(Cl)ccc3c(NCCCN3C(=O)CSC3c3ccc(F)cc3)c2c1` (stereo not given) were, in that order, 1.89 µM, 3.07 µM, 4.26 µM and 12.1 µM.
On to `COc1ccc2nc3cc(Cl)ccc3c(NCCCN3C(=O)CSC3c3ccc(N(C)C)cc3)c2c1` (stereo not given), for which the IC50 in the series with MDA-MB-231 [1] amounted to 4.25 µM; with MCF7 [2], 3.78 µM; with MDA-MB-468 [3], 3.32 µM; in the series on 184B5 [4], 16.4 µM.
The like results for `COc1ccc2nc3cc(Cl)ccc3c(NCCCN3C(=O)CSC3c3ccc[nH]3)c2c1` (stereo not given) were, in that order, 6.4 µM, 10.6 µM, 4.52 µM and 18.4 µM.
The like results for `COc1ccc2nc3cc(Cl)ccc3c(NCCCN3C(=O)CSC3c3ccccc3F)c2c1` (stereo not given) were, in that order, 1.95 µM, 2.93 µM, 3.91 µM and 8.16 µM.
With `COc1ccc2nc3cc(Cl)ccc3c(NCCCN3C(=O)CSC3c3ccc(N(c4ccccc4)c4ccccc4)cc3)c2c1` (stereo not given), the IC50 in the series on MDA-MB-231 [1] came to 17.6 µM; with MCF7 [2], 10.4 µM; with MDA-MB-468 [3], 14.4 µM; in the series on 184B5 [4] it was 17.8 µM.
Consider `COc1ccc2nc3cc(Cl)ccc3c(NCCCN3C(=O)CSC3c3c(F)cccc3F)c2c1` (stereo not given), for which the outcome with HeLa, in the series with MCF7 [6], in the series with MDA-MB-231 [7], with MDA-MB-231 [9], with MCF7 [11] and with MDA-MB-231 [12] was Active. Also, the result with MDA-MB-231 [14], in the series with MDA-MB-468 [15], in the series on MCF7 [16], with MDA-MB-231 [17], in the series with MDA-MB-231 [18] and in the series on MDA-MB-231 [19] was Active. The outcome in the series with MDA-MB-231 [20] was Active. For the same molecule, the outcome in the series on MDA-MB-231 [5] was inactive. For the same molecule, the IC50 with MDA-MB-231 [1] amounted to 1.92 µM; in the series with MCF7 [2], 1.24 µM; with MDA-MB-468 [3], 2.4 µM; with 184B5 [4], 16.2 µM; with MCF-10A it was 18.2 µM. In addition, the selectivity ratio in series [8] amounted to 7.6; in [10], 14.7. The Activity result in the series on 184B5 [13] was “Non-Toxic”.
As to `COc1ccc2nc3cc(Cl)ccc3c(NCCCN3C(=O)CSC3c3ccnc4ccccc34)c2c1` (stereo not given), the IC50 in the series with MDA-MB-231 [1] was 3.7 µM; with MCF7 [2] it was 6.55 µM; in the series on MDA-MB-468 [3], 6.64 µM; in the series on 184B5 [4] it was 13.1 µM.
The like results for `COc1ccc2nc3cc(Cl)ccc3c(NCCCN3C(=O)CSC3c3cccs3)c2c1` (stereo not given) were, in that order, 6.76 µM, 3.31 µM, 4.61 µM and 18 µM.
On to `COc1ccc2nc3cc(Cl)ccc3c(NCCCN3C(=O)CSC3c3ccc([N+](=O)[O-])cc3)c2c1` (stereo not given), for which the IC50 in the series on MDA-MB-231 [1] was found to be 3.86 µM; with MCF7 [2], 4.36 µM; in the series on MDA-MB-468 [3] it was 4.87 µM; with 184B5 [4], 17.8 µM.
For the molecule `COc1ccc2nc3cc(Cl)ccc3c(NCCCN3C(=O)CSC3c3ccc(Cl)cc3)c2c1` (stereo not given), the IC50 in the series on MDA-MB-231 [1] was 3.73 µM; with MCF7 [2], 3.96 µM; in the series on MDA-MB-468 [3], 4.19 µM; in the series with 184B5 [4], 4.58 µM.
The like results for `COc1ccc2nc3cc(Cl)ccc3c(NCCCN3C(=O)CSC3c3ccc(Br)cc3)c2c1` (stereo not given) were, in that order, 3.74 µM, 3.71 µM, 3.68 µM and 4.88 µM.
With `COc1ccc2nc3cc(Cl)ccc3c(NCCCN3C(=O)CSC3c3c(Cl)cccc3Cl)c2c1` (stereo not given), the IC50 amounted to 3.98 µM in the series with MDA-MB-231 [1], 4.01 µM with MCF7 [2], 4.04 µM with MDA-MB-468 [3] and 28.3 µM in the series with 184B5 [4].
Turning to `COc1ccc2nc3cc(Cl)ccc3c(NCCCN3C(=O)CSC3C3CCCCC3)c2c1` (stereo not given), the IC50 came out at 3.86 µM in the series on MDA-MB-231 [1], 3.81 µM in the series on MCF7 [2], 3.75 µM with MDA-MB-468 [3] and 3.14 µM in the series on 184B5 [4].
For the molecule `COc1ccc2nc3cc(Cl)ccc3c(NCCCN3C(=O)CSC3c3c(F)cccc3Cl)c2c1` (stereo not given), the IC50 in the series with MDA-MB-231 [1] amounted to 2.12 µM; in the series with MCF7 [2], 3.04 µM; in the series on MDA-MB-468 [3], 3.96 µM; with 184B5 [4] it was 8.07 µM.
